How the values were obtained:
Eimeria tenella [1] = assay: Minimum effective concentration required to prevent formation of detectable lesions in Eimeria tenella infected leghorn cockerels.; type: functional; details: read-out: MEC
Summary of the method: (§1)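 Leghorn cockerels infected with Eimeria tenella, screened by a modified version of a published screening method. The minimum effective concentration, in ppm, is the lowest level that prevents detectable lesions.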

Gallus gallus [2] = species on record: Gallus gallus; assay: Minimum effective concentration required to prevent formation of detectable lesions in Eimeria tenella infected leghorn cockerels; type: functional; summary of the method: as §1
[3] = Half life in plasma of young cockerels; type: ADME, organism-based, Gallus gallus; details: male, chicken
Summary of the method: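 Plasma half-life in young cockerels, about 10 days old, determined by a previously described method.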

Gallus gallus [4] = assay: Plasma level measured 3h after oral administration of 4-5 mg/kg body weight in young cockerels; type: functional, organism-based
Summary of the method: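 Young cockerels, about 10 days old, given 4-5 mg/kg body weight orally; drug level in plasma measured 3 h after dosing, in mcg/mL.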

Eimeria tenella [5] = assay: The compound was evaluated for the variations in the vulnerability to Eimeria tenella; type: functional; details: read-out: MEC
Eimeria acervulina = assay: The compound was evaluated for the variations in the vulnerability to Eimeria acervulina; type: functional; details: read-out: MEC
[6] = Half life in plasma of older birds; type: ADME, organism-based, Gallus gallus; details: chicken
Summary of the method: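 Plasma half-life in older birds, about 9-10 weeks old, determined by a previously described method.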

Gallus gallus [7] = assay: Plasma level measured 3h after oral administration of 4-5 mg/kg body weight in older birds; type: functional, organism-based
Summary of the method: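 Older birds, about 9-10 weeks old, given 4-5 mg/kg body weight orally; drug level in plasma measured 3 h after dosing, in mcg/mL.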

Gallus gallus [8] = species on record: Gallus gallus; assay: Minimum effective concentration required to prevent formation of detectable lesions in Eimeria tenella infected leghorn cockerels; Value ranges from 60-120; type: functional; summary of the method: as §1
Gallus gallus [9] = species on record: Gallus gallus; assay: Minimum effective concentration required to prevent formation of detectable lesions in Eimeria tenella infected leghorn cockerels; value ranges from 15 to 30; type: functional; summary of the method: as §1

Compound `CCCCN(CC#N)S(=O)(=O)c1ccc(-n2ncc(=O)[nH]c2=O)cc1Cl` has a minimal effective concentration (Eimeria tenella [1]) of over 120 µg/mL.
Work on `CCCN(C)S(=O)(=O)c1c(C)cc(-n2ncc(=O)[nH]c2=O)cc1C` yielded a minimal effective concentration (Eimeria tenella [1]) of 120 µg/mL.
Work on `Cc1cc(-n2ncc(=O)[nH]c2=O)cc(Cl)c1S(=O)(=O)N(C)C` yielded a minimal effective concentration (Eimeria tenella [1]) of 60 µg/mL.
Compound `Cc1cc(-n2ncc(=O)[nH]c2=O)cc(C)c1S(=O)(=O)N(C)Cc1ccccc1` has a minimal effective concentration (Eimeria tenella [1]) of 60 µg/mL.
Compound `O=c1cnn(-c2ccc(S(=O)(=O)N(Cc3ccccc3)Cc3ccccc3)c(Cl)c2)c(=O)[nH]1` has a minimal effective concentration (Eimeria tenella [1]) of over 250 µg/mL.
Work on `O=c1cnn(-c2ccc(S(=O)(=O)NC3CCCCC3)c(Cl)c2)c(=O)[nH]1` yielded a minimal effective concentration (Eimeria tenella [1]) of over 500 µg/mL.
With `COCCN(CCOC)S(=O)(=O)c1c(C)cc(-n2ncc(=O)[nH]c2=O)cc1C` the minimal effective concentration (Eimeria tenella [1]) was 250 µg/mL.
Work on `CCN(C)S(=O)(=O)c1ccc(-n2ncc(=O)[nH]c2=O)cc1Cl` yielded a minimal effective concentration (Eimeria tenella [1]) of 120 µg/mL.
With `O=c1cnn(-c2ccc(S(=O)(=O)N3CCCCC3)cc2)c(=O)[nH]1` the minimal effective concentration (Eimeria tenella [1]) was 250 µg/mL.
Work on `C=CCN(C)S(=O)(=O)c1ccc(-n2ncc(=O)[nH]c2=O)cc1Cl` yielded a minimal effective concentration (Eimeria tenella [1]) of 60 µg/mL.
`Cc1ccc(NS(=O)(=O)c2ccc(-n3ncc(=O)[nH]c3=O)cc2Cl)cc1Cl` showed a minimal effective concentration (Eimeria tenella [1]) of over 250 µg/mL.
`O=c1cnn(-c2ccc(S(=O)(=O)N3CCSCC3)c(Cl)c2)c(=O)[nH]1` gave a minimal effective concentration (Eimeria tenella [1]) of 60 µg/mL.
Compound `CC(C)(C)CC(C)(C)NS(=O)(=O)c1ccc(-n2ncc(=O)[nH]c2=O)cc1` has a minimal effective concentration (Eimeria tenella [1]) of over 120 µg/mL.
`O=c1cnn(-c2ccc(S(=O)(=O)Nc3c(F)c(F)c(F)c(F)c3F)c(Cl)c2)c(=O)[nH]1` showed a minimal effective concentration (Eimeria tenella [1]) of over 60 µg/mL.
With `O=c1cnn(-c2ccc(S(=O)(=O)N3CCCCC3)c(Cl)c2)c(=O)[nH]1` the minimal effective concentration (Eimeria tenella [1]) was 250 µg/mL.
Work on `COc1ccc(NS(=O)(=O)c2c(C)cc(-n3ncc(=O)[nH]c3=O)cc2C)cc1` yielded a minimal effective concentration (Eimeria tenella [1]) of over 250 µg/mL.
For `Cc1cccc(-n2ncc(=O)[nH]c2=O)c1`, the MEC (Gallus gallus [2]) was over 120 p.p.m.
`CCCN(C)S(=O)(=O)c1ccc(-n2ncc(=O)[nH]c2=O)cc1Cl` gave a minimal effective concentration (Eimeria tenella [1]) of 250 µg/mL.
`Cc1cc(-n2ncc(=O)[nH]c2=O)cc(Cl)c1S(=O)(=O)N1CCOCC1` gave a half-life [3] of 1 h, a minimal effective concentration (Eimeria tenella [1]) of 10 µg/mL and a Plasma level (Gallus gallus [4]) of 0.38 µg/mL. For the same compound, the minimal effective concentration (Eimeria tenella [5]) was 10 µg/mL and the minimal effective concentration (Eimeria acervulina) was 60 µg/mL.
`Cc1cc(-n2ncc(=O)[nH]c2=O)ccc1S(=O)(=O)N1CCN(C=O)CC1` showed a minimal effective concentration (Eimeria tenella [1]) of 500 µg/mL.
Compound `Cc1cc(C)cc(-n2ncc(=O)[nH]c2=O)c1` has a half-life [6] of 12 h, a half-life [3] of 6 h and a minimal effective concentration (Eimeria tenella [1]) of 30 µg/mL. It also gave a Plasma level (Gallus gallus [7]) of 22.4 µg/mL and a Plasma level (Gallus gallus [4]) of 8.1 µg/mL.
Compound `CN(Cc1ccccc1)S(=O)(=O)c1ccc(-n2ncc(=O)[nH]c2=O)cc1Cl` has an MEC (Gallus gallus [8]) of 60 p.p.m.
`O=c1cnn(-c2ccc(S(=O)(=O)N3CCOCC3)c(Cl)c2)c(=O)[nH]1` showed a half-life [3] of 2.1 h, a minimal effective concentration (Eimeria tenella [1]) of 30 µg/mL and a Plasma level (Gallus gallus [4]) of 1.9 µg/mL. For the same compound, the minimal effective concentration (Eimeria tenella [5]) was 30 µg/mL and the minimal effective concentration (Eimeria acervulina) was 120 µg/mL.
`CCCN(CCC)S(=O)(=O)c1ccc(-n2ncc(=O)[nH]c2=O)cc1Cl` gave a minimal effective concentration (Eimeria tenella [1]) of over 250 µg/mL.
With `O=c1cnn(-c2cc(Br)c(S(=O)(=O)N3CCOCC3)c(Br)c2)c(=O)[nH]1` the minimal effective concentration (Eimeria tenella [1]) was over 30 µg/mL.
With `O=c1cnn(-c2ccc(S(=O)(=O)N3CCC(O)CC3)c(Cl)c2)c(=O)[nH]1` the minimal effective concentration (Eimeria tenella [1]) was over 250 µg/mL.
`O=c1cnn(-c2cccc(Cl)c2)c(=O)[nH]1` showed a minimal effective concentration (Eimeria tenella [1]) of 120 µg/mL.
Work on `Cc1cc(-n2ncc(=O)[nH]c2=O)ccc1S(=O)(=O)N1CCOCC1` yielded a half-life [3] of 1.1 h, an MEC (Gallus gallus [9]) of 15 p.p.m and a Plasma level (Gallus gallus [4]) of 3.1 µg/mL. For the same compound, the minimal effective concentration (Eimeria tenella [5]) was 15 µg/mL and the minimal effective concentration (Eimeria acervulina) was 30 µg/mL.
Work on `CN(C1CCCC1)S(=O)(=O)c1ccc(-n2ncc(=O)[nH]c2=O)cc1Cl` yielded a minimal effective concentration (Eimeria tenella [1]) of over 120 µg/mL.
Work on `CCOC(=O)N1CCN(S(=O)(=O)c2ccc(-n3ncc(=O)[nH]c3=O)cc2Cl)CC1` yielded a minimal effective concentration (Eimeria tenella [1]) of over 250 µg/mL.
Compound `O=c1cnn(-c2cc(Cl)c(Cl)c(Cl)c2)c(=O)[nH]1` has a minimal effective concentration (Eimeria tenella [1]) of 4 µg/mL.
For `Cc1cc(Cl)cc(NS(=O)(=O)c2ccc(-n3ncc(=O)[nH]c3=O)cc2Cl)c1`, the minimal effective concentration (Eimeria tenella [1]) was over 250 µg/mL.
